Legend:
Details in all cases: stereoisomer not certain
OR10H4 (Homo sapiens) = target: T1, OR10H4 (Homo sapiens) (UniProt Q8NGA5)
T1 sequence (whole entry): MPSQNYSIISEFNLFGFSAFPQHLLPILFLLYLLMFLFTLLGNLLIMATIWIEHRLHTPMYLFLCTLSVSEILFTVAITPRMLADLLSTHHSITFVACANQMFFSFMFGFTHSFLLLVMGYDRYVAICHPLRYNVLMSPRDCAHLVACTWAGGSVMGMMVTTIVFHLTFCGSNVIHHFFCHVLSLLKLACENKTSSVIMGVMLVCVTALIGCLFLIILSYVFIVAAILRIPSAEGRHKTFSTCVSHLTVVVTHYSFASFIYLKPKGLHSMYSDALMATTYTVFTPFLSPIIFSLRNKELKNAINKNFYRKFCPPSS
In short: (§1)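 Each receptor–molecule pair is labelled responsive or non-responsive (inactive) according to whether the original authors judged the measured signal statistically different from baseline. The data were taken from the main text and supplementary material of published papers and checked for typos and inconsistencies. Assay methods differed by source, with transient luciferase assays in mammalian cell lines being common.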

OR10H5 (Homo sapiens) = target: T2, OR10H5 (Homo sapiens) (UniProt Q8NGA6)
T2 sequence (whole entry): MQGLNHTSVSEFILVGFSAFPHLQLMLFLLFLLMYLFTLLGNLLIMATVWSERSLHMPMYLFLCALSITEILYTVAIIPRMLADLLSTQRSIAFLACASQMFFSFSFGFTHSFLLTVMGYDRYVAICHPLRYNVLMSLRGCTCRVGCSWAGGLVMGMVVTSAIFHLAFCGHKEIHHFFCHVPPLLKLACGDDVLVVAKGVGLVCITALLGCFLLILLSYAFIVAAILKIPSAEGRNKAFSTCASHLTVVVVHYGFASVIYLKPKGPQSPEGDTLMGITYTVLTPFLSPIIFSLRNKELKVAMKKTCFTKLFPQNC
In short: as §1

OR10J1 (Homo sapiens) = target: T3, OR10J1 (Homo sapiens) (UniProt P30954)
T3 sequence (whole entry): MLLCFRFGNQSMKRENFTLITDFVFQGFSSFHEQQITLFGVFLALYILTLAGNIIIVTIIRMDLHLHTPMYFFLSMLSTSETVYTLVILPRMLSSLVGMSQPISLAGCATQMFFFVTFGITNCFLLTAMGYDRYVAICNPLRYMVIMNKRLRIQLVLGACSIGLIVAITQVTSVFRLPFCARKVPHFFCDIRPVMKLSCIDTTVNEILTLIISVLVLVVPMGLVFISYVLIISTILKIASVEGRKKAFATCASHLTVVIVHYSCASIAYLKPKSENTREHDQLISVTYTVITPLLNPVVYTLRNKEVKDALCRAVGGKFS
In short: as §1

OR10J3 (Homo sapiens) = target: T4, OR10J3 (Homo sapiens) (UniProt Q5JRS4)
T4 sequence (whole entry): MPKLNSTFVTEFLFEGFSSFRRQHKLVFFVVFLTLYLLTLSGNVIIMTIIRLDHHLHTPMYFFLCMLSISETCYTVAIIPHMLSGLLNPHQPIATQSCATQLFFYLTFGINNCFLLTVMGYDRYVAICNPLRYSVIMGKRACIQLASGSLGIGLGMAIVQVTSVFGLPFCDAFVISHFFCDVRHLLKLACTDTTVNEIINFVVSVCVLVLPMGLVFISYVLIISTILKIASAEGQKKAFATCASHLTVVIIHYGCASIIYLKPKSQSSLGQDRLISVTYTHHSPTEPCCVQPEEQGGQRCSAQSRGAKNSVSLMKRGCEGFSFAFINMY
In short: as §1

OR10J5 (Homo sapiens) = target: T5, OR10J5 (Homo sapiens) (UniProt Q8NHC4)
T5 sequence (whole entry): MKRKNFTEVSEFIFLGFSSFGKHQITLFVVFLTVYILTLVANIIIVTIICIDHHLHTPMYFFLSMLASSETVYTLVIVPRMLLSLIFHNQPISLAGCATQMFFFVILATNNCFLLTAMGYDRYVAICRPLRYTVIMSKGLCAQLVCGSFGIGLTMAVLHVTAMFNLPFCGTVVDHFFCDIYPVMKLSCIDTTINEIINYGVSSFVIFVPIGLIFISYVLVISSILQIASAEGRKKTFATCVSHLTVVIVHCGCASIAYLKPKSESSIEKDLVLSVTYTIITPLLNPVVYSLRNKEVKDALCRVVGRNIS
In short: as §1

OR10K1 (Homo sapiens) = target: T6, OR10K1 (Homo sapiens) (UniProt Q8NGX5)
T6 sequence (whole entry): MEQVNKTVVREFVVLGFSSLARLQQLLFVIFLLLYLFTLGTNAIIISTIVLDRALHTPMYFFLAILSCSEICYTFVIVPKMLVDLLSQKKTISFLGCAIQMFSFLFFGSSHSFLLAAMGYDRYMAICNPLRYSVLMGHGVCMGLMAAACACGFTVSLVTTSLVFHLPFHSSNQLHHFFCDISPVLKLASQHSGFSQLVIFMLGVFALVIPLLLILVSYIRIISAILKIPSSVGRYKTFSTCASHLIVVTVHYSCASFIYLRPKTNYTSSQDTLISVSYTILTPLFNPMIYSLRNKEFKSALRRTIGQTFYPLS
In short: as §1

OR10K2 (Homo sapiens) = target: T7, OR10K2 (Homo sapiens) (UniProt Q6IF99)
T7 sequence (whole entry): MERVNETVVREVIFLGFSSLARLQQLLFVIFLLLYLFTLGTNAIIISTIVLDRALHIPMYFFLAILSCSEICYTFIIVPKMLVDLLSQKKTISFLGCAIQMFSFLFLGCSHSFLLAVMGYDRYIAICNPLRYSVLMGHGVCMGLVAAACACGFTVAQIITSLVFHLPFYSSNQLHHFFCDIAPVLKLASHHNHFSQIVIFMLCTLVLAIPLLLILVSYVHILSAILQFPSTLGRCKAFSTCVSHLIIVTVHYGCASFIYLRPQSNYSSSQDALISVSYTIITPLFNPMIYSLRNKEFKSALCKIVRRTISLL
In short: as §1

OR10P1 (Homo sapiens) = target: T8, OR10P1 (Homo sapiens) (UniProt Q8NGE3)
T8 sequence (whole entry): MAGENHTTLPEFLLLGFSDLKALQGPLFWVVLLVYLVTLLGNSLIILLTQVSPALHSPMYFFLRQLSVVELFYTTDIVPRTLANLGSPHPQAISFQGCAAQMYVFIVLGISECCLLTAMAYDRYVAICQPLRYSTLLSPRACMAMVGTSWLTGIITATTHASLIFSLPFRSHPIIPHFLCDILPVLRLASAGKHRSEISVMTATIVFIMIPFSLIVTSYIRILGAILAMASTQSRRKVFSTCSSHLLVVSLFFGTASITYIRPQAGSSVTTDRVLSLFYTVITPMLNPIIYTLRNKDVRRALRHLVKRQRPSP
In short: as §1

OR10Q1 (Homo sapiens) = target: T9, OR10Q1 (Homo sapiens) (UniProt Q8NGQ4)
T9 sequence (whole entry): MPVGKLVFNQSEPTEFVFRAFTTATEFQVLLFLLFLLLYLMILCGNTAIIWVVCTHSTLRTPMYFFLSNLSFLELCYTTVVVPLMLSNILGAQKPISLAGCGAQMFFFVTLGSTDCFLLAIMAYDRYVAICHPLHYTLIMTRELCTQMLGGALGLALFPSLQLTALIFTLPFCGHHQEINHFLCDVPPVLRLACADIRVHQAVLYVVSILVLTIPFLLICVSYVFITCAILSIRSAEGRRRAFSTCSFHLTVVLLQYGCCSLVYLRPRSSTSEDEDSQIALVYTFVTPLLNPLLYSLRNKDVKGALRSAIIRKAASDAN
In short: as §1

Measured: odorant receptor agonist call

CC(CO)CS (centres undefined)
inactive: OR10H4 (Homo sapiens) | OR10H5 (Homo sapiens) | OR10J1 (Homo sapiens) | OR10J3 (Homo sapiens) | OR10J5 (Homo sapiens) | OR10K1 (Homo sapiens) | OR10K2 (Homo sapiens) | OR10P1 (Homo sapiens) | OR10Q1 (Homo sapiens)
